Calls of active or inactive are those of the source.
Key:
[1] = target: 5-hydroxytryptamine receptor 7 (Homo sapiens, UniProt P34969); test: Displacement of [3H]-5-CT from human 5-HT7b receptor expressed in HEK293 cells after 1 hr by microbeta counting analysis; type: cell-based
Outline: (§1)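 Membranes from stably transfected HEK293 or CHO-K1 cells, homogenized, centrifuged twice at 35,000g, with 15 min at 37 °C in between. Receptor-specific Tris-HCl buffers with MgCl2, plus EDTA, pargyline or ascorbate as applicable. Incubated 1 h at 37 °C (5-HT1A at room temperature), filtered, and bound radioactivity counted.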

[2] = target: T1, 5-hydroxytryptamine receptor 1A (Homo sapiens, UniProt P08908); test: Displacement of [3H]-8-OH-DPAT from human 5-HT1A receptor expressed in HEK293 or CHO-K1 cells after 1 hr by microbeta counting analysis; type: cell-based; outline: as §1
T1 sequence (P08908 whole entry): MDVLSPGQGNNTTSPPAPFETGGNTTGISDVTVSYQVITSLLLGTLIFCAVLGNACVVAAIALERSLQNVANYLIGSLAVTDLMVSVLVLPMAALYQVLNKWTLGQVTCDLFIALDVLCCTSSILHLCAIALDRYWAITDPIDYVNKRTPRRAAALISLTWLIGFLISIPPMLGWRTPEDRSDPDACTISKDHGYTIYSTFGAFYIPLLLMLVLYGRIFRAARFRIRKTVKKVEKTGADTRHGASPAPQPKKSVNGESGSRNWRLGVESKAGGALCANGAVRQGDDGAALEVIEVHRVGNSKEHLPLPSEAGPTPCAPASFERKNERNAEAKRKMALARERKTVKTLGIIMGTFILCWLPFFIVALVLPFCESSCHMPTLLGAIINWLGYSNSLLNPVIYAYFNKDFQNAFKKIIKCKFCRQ

Homo sapiens = species: Homo sapiens; test: Selectivity ratio of Ki for human 5-HT1A receptor to Ki for human 5-HT7b receptor
Mus musculus [3] = test: Antidepressant-like activity in Swiss albino mouse assessed as decrease in immobility time at 1.25 mg/kg measured during last 4 mins of 6 mins test by forced swim test relative to control; type: functional; parameters: scale not given: the % may be the effect or the level left
Outline: (§2)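 Porsolt swim test in male Swiss albino mice (22–26 g), 7–10 per dose, each used once, run 09:00–14:00 by a blinded observer. Drugs in distilled water, i.p. at 10 ml/kg: escitalopram 30 min before test, others 60 min. Immobility scored during the last 4 min of a 6 min swim at 23–25 °C. One-way ANOVA with Bonferroni vs vehicle.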

Mus musculus [4] = test: Antidepressant-like activity in Swiss albino mouse assessed as decrease in immobility time at 2.5 mg/kg measured during last 4 mins of 6 mins test by forced swim test relative to control; type: functional; parameters: scale not given: the % may be the effect or the level left; outline: as §2
Mus musculus [5] = test: Antidepressant-like activity in C57BL/6J mouse assessed as decrease in immobility time at 5 to 20 mg/kg measured during 6 mins session by tail suspension test; type: functional, organism-based
Outline: (§3)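 C57BL/6J male mice (22–26 g), 7–9 per group. Escitalopram in distilled water, i.p. at 10 ml/kg, 30 min before test. Tail suspension on a strain gauge for 6 min, scoring fight force, episode count and immobility below a 0.20 N threshold. One-way ANOVA with Bonferroni.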

Mus musculus [6] = test: Antidepressant-like activity in C57BL/6J mouse assessed as increase in average force of fights at 20 mg/kg measured during 6 mins session by tail suspension test; type: functional, organism-based; outline: as §3
Mus musculus [7] = test: Antidepressant-like activity in Swiss albino mouse assessed as decrease in immobility time at 0.625 mg/kg measured during last 4 mins of 6 mins test by forced swim test; type: functional, organism-based; outline: as §2
Mus musculus [8] = test: Antidepressant-like activity in Swiss albino mouse assessed as decrease in immobility time at 10 mg/kg measured during last 4 mins of 6 mins test by forced swim test relative to control; type: functional; parameters: scale not given: the % may be the effect or the level left; outline: as §2
Mus musculus [9] = test: Antidepressant-like activity in C57BL/6J mouse at 2.5 mg/kg measured during 6 mins session by tail suspension test; type: functional, organism-based
Outline: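 Male C57BL/6J mice (22–26 g), 7–9 per group. Compound in distilled water, i.p. at 10 ml/kg, 60 min before test. Mice suspended by tail from a strain-gauge hook for 6 min. Struggling episodes, average event force and immobility (force below 0.20 N threshold) recorded automatically. One-way ANOVA with Bonferroni; mean ± SEM.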

Rattus norvegicus = test: Cognitive enhancement effect in Sprague-Dawley rat memory impairment model assessed as reversal of natural forgetting impairment at 1 mg/kg, ip administered 30 mins prior to test measured after 24 hrs by novel object recognition test; type: functional, organism-based
Outline: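 Male Sprague–Dawley rats (about 250 g), handled and acclimatized. Habituated to an open field arena (25 lx) for 5 min, 24 h before testing. Two 3-min trials (T1, T2) separated by a 24 h inter-trial interval. Drug given i.p. 30 min before T1. Object exploration video-tracked; discrimination index = (EB−EA)/(EA+EB).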

Chain of 5-hydroxytryptamine receptor 7 (P34969 whole entry): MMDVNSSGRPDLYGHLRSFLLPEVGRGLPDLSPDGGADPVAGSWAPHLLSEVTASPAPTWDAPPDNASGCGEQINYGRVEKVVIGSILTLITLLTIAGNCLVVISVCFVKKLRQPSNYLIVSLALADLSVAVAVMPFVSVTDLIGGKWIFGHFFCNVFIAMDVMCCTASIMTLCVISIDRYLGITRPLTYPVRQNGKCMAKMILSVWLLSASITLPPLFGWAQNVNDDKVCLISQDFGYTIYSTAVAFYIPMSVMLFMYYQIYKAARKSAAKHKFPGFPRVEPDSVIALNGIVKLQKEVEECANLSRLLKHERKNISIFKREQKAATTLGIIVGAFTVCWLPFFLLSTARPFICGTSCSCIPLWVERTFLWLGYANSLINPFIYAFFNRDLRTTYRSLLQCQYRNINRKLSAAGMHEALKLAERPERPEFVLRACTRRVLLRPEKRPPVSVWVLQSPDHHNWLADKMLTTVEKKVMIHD

With `O=S(=O)(NC1CCN(CC(O)COc2ccccc2-c2ccccc2)CC1)c1ccc(F)cc1` (stereo not drawn) the Ki [1] was 59 nM, the Ki [2] was 1320 nM and the Ratio Ki (Homo sapiens) was 22.

`CC(COc1ccccc1-c1ccccc1)N1CCC(NS(=O)(=O)c2ccc(F)cc2)CC1` (stereo not drawn) was tested, and the Ki [1] was 34 nM, the Ki [2] was 297 nM and the Ratio Ki (Homo sapiens) was 9.

With `CC(C)c1ccccc1OCC(C)N1CCC(NS(=O)(=O)c2ccc(F)cc2)CC1` (stereo not drawn) the Ki [1] was 74 nM, the Ki [2] was 1170 nM and the Ratio Ki (Homo sapiens) was 16.

With `O=S(=O)(NC1CCN(CCCOc2ccccc2-c2ccccc2)CC1)c1cccc(Cl)c1` the Ki [1] was 52 nM, the Ki [2] was 1630 nM and the Ratio Ki (Homo sapiens) was 31.

Work on `CC(C)c1ccccc1OCC(O)CN1CCC(NS(=O)(=O)c2cccc(F)c2)CC1` (stereo not drawn) yielded a Ki [1] of 213 nM, a Ki [2] of 742 nM and a Ratio Ki (Homo sapiens) of 4.

For `CN(C)CCC[C@@]1(c2ccc(F)cc2)OCc2cc(C#N)ccc21` [ESCITALOPRAM], the Activity (Mus musculus [3]) was 27%, the Activity (Mus musculus [4]) was 34% and the Activity (Mus musculus [5]) was “Active”. The Activity (Mus musculus [6]) was “Active” and the Activity (Mus musculus [7]) was “inactive”.

`CC1CCN(CC[C@H]2CCCN2S(=O)(=O)c2cccc(O)c2)CC1` was tested, and the Activity (Mus musculus [8]) was 31%, the Activity (Mus musculus [9]) was “Active” and the Activity (Rattus norvegicus) was “Active”.

— ChEMBL document CHEMBL4177556, “Novel 5-HT7R antagonists, arylsulfonamide derivatives of (aryloxy)propyl piperidines: Add-on effect to the antidepressant activity of SSRI and DRI, and pro-cognitive profile” (Bioorg Med Chem, 2017)
